Test results published in ChEMBL document CHEMBL3751667, “Carbamate substituted 2-amino-4,6-diphenylpyrimidines as adenosine receptor antagonists” (Bioorg Med Chem Lett, 2016).
Values after ≈ are worked out from the molar mass of the structure shown. Active and inactive are the calls of the source. No cut-off for these calls is given here.

Key:
[1] = target: Adenosine receptor A2a (Rattus norvegicus, UniProt P30543); assay: Displacement of [3H]NECA from adenosine A2A receptor in Sprague-Dawley rat striatal membrane after 1 hr by scintillation counting; design: species or system Striatum
Chain of Adenosine receptor A2a (P30543 whole entry): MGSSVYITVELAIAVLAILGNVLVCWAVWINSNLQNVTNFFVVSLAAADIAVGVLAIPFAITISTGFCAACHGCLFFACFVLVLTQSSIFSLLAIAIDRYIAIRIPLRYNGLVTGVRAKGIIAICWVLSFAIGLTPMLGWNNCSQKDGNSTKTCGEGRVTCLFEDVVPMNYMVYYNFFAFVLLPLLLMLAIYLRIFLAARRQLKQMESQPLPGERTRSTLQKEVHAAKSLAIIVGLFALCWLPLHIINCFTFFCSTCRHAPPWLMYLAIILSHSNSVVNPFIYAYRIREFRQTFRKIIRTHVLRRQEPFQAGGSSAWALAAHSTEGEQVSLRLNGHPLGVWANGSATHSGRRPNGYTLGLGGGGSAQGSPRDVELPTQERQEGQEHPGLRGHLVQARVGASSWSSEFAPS

[2] = organism: Rattus norvegicus; assay: Selectivity ratio of Ki for adenosine A2A receptor in Sprague-Dawley rat striatal membrane to Ki for adenosine A1 receptor in Sprague-Dawley rat whole brain
How it was run: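 Index calculated as A2A Ki divided by A1 Ki. Both Ki values come from radioligand binding assays and are given as the mean ± SEM of duplicate determinations.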

[3] = target: T1, Adenosine receptor A1 (Rattus norvegicus, UniProt P25099); assay: Displacement of [3H]DPCPX from adenosine A1 receptor in Sprague-Dawley rat whole brain after 1 hr by scintillation counting
T1 sequence (P25099 whole entry): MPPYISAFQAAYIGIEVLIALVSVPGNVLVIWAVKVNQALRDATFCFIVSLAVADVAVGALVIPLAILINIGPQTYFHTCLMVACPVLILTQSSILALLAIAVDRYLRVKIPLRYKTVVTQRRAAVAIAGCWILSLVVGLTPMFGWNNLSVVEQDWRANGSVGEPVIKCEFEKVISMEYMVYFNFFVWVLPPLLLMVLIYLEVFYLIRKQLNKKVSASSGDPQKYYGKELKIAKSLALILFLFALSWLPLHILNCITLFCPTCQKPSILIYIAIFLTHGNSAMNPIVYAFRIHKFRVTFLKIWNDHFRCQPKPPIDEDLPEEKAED

[4] = Solubility of the compound at 4.5 mg after 24 hrs by HPLC analysis; assay type: physicochemical
How it was run: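 Water solubility: excess compound shaken in water at 37 °C.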

[5] = n-octanol-potassium phosphate buffer partition coefficient, log D of the compound at pH 7.4 by shake flask method; assay type: physicochemical
How it was run: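 Shake flask method; hydrophilic phase potassium phosphate buffer pH 7.4, hydrophobic phase n-octanol.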

[6] = test system: Rattus norvegicus; assay: Reversal of haloperidol-induced catalepsy in Sprague-Dawley rat at 0.4 to 2 mg/kg, ip after 60 mins relative to control; assay type: functional, organism-based
How it was run: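 Sprague–Dawley rats, drug naïve, three groups; all given haloperidol 5.0 mg/kg i.p. to induce catalepsy. Thirty minutes later: DMSO (control) or test compound at 0.4 or 2 mg/kg. Catalepsy scored by standard bar test 60 minutes after first injection; compared with haloperidol + vehicle group by one-way ANOVA and Dunnett's post test.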

| SMILES | Ki [1] [nM] | Ratio Ki [2] | Ki [3] [nM] | solubility at 24 h [4] [µM] | logD [5] | Activity [6] |
| --- | --- | --- | --- | --- | --- | --- |
| Nc1nc(-c2ccccc2)cc(-c2cccc(OC(=O)N(c3ccccc3)c3ccccc3)c2)n1 | 451 | 42 | 10.7 | – | – | – |
| CN(C(=O)Oc1cccc(-c2cc(-c3ccccc3)nc(N)n2)c1)c1ccccc1 | 39.9 | 37 | 1.07 | – | – | – |
| CN(C)C(=O)Oc1cccc(-c2cc(-c3ccccc3)nc(N)n2)c1 | 51.9 | 25 | 2.06 | – | – | – |
| CN1CCN(C(=O)Oc2cccc(-c3cc(-c4ccccc4)nc(N)n3)c2)CC1 | 1.58 | 0.8 | 2.04 | 0.22 (≈ 0.0857 µg/mL) | 4.03 | inactive |
| Nc1nc(-c2ccccc2)cc(-c2cccc(OC(=O)N3CCCCC3)c2)n1 | 8.94 | 4.6 | 1.95 | – | – | – |
| Nc1nc(-c2ccccc2)cc(-c2cccc(OC(=O)N3CCCC3)c2)n1 | 24.8 | 30 | 0.835 | – | – | – |
| CC(C)N(C(=O)Oc1cccc(-c2cc(-c3ccccc3)nc(N)n2)c1)C(C)C | 12.1 | 69 | 0.175 | – | – | – |
| Nc1nc(-c2ccccc2)cc(-c2cccc(OC(=O)N3CCOCC3)c2)n1 | 3.5 | 1.3 | 2.65 | – | – | Active |
| CCN(CC)C(=O)Oc1cccc(-c2cc(-c3ccccc3)nc(N)n2)c1 | 22.8 | 49 | 0.468 | – | – | – |
